Experimental data reported in ChEMBL document CHEMBL3525985, “Regiospecificity and stereospecificity of human UDP-glucuronosyltransferases in the glucuronidation of estriol, 16-epiestriol, 17-epiestriol, and 13-epiestradiol” (Drug Metab Dispos, 2013).

Legend:
Type in all cases: ADME
Liver microsome = test: Drug metabolism in human liver microsomes assessed as estriol-3-glucuronide formation after 15 to 60 mins by Michaelis-Menten equation analysis in presence of UDPGA
In short: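 Pooled human liver microsomes (30 donors), 0.5 or 10 µg, with alamethicin at 5% of total protein. Incubated with 50 mM phosphate pH 7.4, 10 mM MgCl₂, 5 mM UDPGA and 10% DMSO for 15–60 min at 37°C. Each glucuronide regioisomer quantified by HPLC, in triplicate, with substrate consumption at or below 10%.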

[1] = molecular target: T1, UDP-glucuronosyltransferase 2B7 (Homo sapiens, UniProt P16662); test: Inhibition of recombinant human C-terminal His-tagged UGT2B7 after 15 to 60 mins by Michaelis-Menten equation analysis in presence of UDPGA
T1 sequence (P16662 whole entry): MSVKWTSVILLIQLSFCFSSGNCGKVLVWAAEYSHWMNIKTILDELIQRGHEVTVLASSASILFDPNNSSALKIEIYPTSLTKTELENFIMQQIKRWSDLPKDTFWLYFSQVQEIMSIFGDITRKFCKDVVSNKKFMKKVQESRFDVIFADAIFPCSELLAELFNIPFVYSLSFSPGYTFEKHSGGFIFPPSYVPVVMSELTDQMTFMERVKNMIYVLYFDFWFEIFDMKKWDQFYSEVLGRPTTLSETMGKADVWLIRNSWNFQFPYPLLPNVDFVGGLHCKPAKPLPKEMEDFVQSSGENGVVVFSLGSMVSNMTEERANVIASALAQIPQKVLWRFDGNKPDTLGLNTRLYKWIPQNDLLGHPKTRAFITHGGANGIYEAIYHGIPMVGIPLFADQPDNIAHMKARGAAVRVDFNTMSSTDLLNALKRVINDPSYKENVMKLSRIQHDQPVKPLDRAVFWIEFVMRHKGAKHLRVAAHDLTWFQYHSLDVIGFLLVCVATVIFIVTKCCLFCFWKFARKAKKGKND
In short: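 Kinetics with His-tagged UGT-enriched insect-cell membranes (5 or 50 µg): aglycone 0.2–300 µM in 10% DMSO, 5 mM UDPGA, 10 mM MgCl₂, 50 mM phosphate pH 7.4, 15–60 min at 37°C. Substrate consumption kept at or below 10%. Glucuronides quantified by HPLC in triplicate, rates normalized to expression, and data fitted to Michaelis-Menten.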

[2] = molecular target: T2, UDP-glucuronosyltransferase 2A1 (Homo sapiens, UniProt P0DTE4); test: Drug metabolism assessed as recombinant human C-terminal His-tagged UGT2A1-mediated 16-epiestriol-17-glucuronide formation at 200 uM after 15 to 60 mins by HPLC analysis in presence of UDPGA; conditions: recombinant enzyme
T2 sequence (P0DTE4 whole entry): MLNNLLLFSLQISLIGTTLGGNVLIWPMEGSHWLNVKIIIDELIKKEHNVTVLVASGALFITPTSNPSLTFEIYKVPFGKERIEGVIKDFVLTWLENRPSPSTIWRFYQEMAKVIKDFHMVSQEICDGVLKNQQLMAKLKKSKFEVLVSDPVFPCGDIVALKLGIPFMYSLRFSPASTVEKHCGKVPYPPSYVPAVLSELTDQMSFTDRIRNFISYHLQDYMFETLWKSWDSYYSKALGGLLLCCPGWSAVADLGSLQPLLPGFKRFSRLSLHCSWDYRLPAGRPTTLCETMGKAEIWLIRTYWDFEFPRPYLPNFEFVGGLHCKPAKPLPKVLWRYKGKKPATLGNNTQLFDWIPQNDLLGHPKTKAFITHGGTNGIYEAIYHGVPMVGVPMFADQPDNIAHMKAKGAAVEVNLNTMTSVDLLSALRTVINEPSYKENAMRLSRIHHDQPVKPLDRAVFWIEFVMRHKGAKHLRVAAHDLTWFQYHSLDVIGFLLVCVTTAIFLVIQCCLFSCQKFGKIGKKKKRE
In short: (§1)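 Screening at a single substrate concentration of 200 μM, in triplicate. The reaction used 5 or 50 µg of UGT-enriched insect cell membranes in 50 mM phosphate pH 7.4 with 10 mM MgCl₂ and 5 mM UDPGA, 10% final DMSO. Incubation was 15–60 min at 37°C. Perchloric acid stopped the reaction and supernatants were analysed by HPLC. Controls lacked UDPGA. Rates were normalized to relative UGT expression level.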

[3] = molecular target: T3, UDP-glucuronosyltransferase 2B4 (Homo sapiens, UniProt P06133); test: Drug metabolism assessed as recombinant human C-terminal His-tagged UGT2B4-mediated 17-epiestriol-17-glucuronide formation at 200 uM after 15 to 60 mins by HPLC analysis in presence of UDPGA; conditions: recombinant enzyme; in short: as §1
T3 sequence (P06133 whole entry): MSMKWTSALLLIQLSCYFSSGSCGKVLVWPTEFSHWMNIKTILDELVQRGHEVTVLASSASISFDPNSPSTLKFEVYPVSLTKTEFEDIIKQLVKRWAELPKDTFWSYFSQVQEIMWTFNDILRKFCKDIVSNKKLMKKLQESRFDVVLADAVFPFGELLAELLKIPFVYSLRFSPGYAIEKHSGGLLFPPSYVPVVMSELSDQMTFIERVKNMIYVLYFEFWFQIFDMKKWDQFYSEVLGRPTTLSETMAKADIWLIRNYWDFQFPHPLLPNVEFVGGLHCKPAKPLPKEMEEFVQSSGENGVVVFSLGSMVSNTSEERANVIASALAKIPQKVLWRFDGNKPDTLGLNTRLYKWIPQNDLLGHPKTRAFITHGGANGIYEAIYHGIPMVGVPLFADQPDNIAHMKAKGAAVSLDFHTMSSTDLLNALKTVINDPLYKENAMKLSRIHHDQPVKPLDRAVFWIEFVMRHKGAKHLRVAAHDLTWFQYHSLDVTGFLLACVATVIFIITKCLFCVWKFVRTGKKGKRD

[4] = molecular target: T1, UDP-glucuronosyltransferase 2B7; test: Drug metabolism assessed as recombinant human C-terminal His-tagged UGT2B7-mediated 17-epiestriol-17-glucuronide formation at 200 uM after 15 to 60 mins by HPLC analysis in presence of UDPGA; conditions: recombinant enzyme
In short: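 Membranes (5 or 50 µg) from insect cells expressing His-tagged UGT2B7, with 200 µM aglycone in 50 mM phosphate pH 7.4, 10 mM MgCl₂, 5 mM UDPGA and 10% DMSO (final), 15–60 min at 37°C. Stopped with perchloric acid on ice, supernatant run on HPLC. Done in triplicate with no-UDPGA controls; rates normalized to relative UGT expression.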

`C[C@]12CC[C@@H]3c4ccc(O)cc4CC[C@H]3[C@@H]1C[C@@H](O)[C@@H]2O` [ESTRIOL] showed a Km (Liver microsome) of 313 µM and a Vmax (Liver microsome) of 95 pmol/min/mg.
`C[C@]12CC[C@@H]3c4ccc(O)cc4CC[C@H]3[C@@H]1C[C@H](O)[C@@H]2O` [EPIESTRIOL] was tested, and the Ki [1] was 162 µM and the Drug metabolism [2] was “metabolite_detected”.
In the case of `C[C@]12CC[C@@H]3c4ccc(O)cc4CC[C@H]3[C@@H]1C[C@@H](O)[C@H]2O`, the Drug metabolism [3] is reported as “metabolite_detected” and the Drug metabolism [4] is reported as “metabolite_detected”.
